ChEMBL document CHEMBL3877272, “Synthesis and anti-mitotic activity of 6,7-dihydro-4H-isothiazolo[4,5-b]pyridin-5-ones: In vivo and cell-based studies” (Eur J Med Chem, 2017)
Active and inactive are the calls of the source.

Legend:
[1] = Antiproliferative activity against human Caov3 cells measured after 96 hrs by Celltiter-Glo assay; type: functional, cell-based; conditions: Caov-3, 96 h
Procedure, shortened: (§1)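 Cells plated 24 h, then treated 96 h with 0.1% DMSO or concentrations […]; growth by CellTiter-Glo luminescence, normalized to DMSO control; IC50 from dose–response curves by logistic nonlinear regression; mean of three independent experiments.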

[2] = Antiproliferative activity against human MDA-MB-DYT2 cells measured after 96 hrs by Celltiter-Glo assay; type: functional, cell-based; procedure, shortened: as §1
[3] = Antiproliferative activity against human NCI60 cells measured after 48 hrs by SRB assay; type: functional; conditions: NCI60, 48 h
[4] = test system: Paracentrotus lividus; experiment: Antimitotic activity in sea urchin embryo assessed as cleavage arrest exposed 8 to 15 mins after fertilization 45 to 55 mins before first mitotic cycle completion measured at 2.5 to 5.5 hrs post dose; type: functional
Procedure, shortened: (§2)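 Paracentrotus lividus eggs, fertilized in filtered seawater, cultured as monolayer (up to 2000 embryos/mL) at room temperature. Exposed 8–15 min post-fertilization to 2-fold decreasing concentrations (DMSO stock diluted in EtOH; final DMSO ≤0.05%, EtOH ≤1%). Cleavage alteration scored at 8-cell, arrest at early blastula stage (2.5–5.5 h). Effective threshold concentration reported; duplicate measurements.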

[5] = Antiproliferative activity against human MDA-MB-435 cells measured after 96 hrs by Celltiter-Glo assay; type: functional, cell-based; conditions: MDA-MB-435, 96 h; procedure, shortened: as §1
[6] = Antiproliferative activity against human MDA-MB-231 cells measured after 96 hrs by Celltiter-Glo assay; type: functional, cell-based; conditions: MDA-MB-231, 96 h; procedure, shortened: as §1
[7] = test system: Paracentrotus lividus; experiment: Antimitotic activity in sea urchin free-swimming blastulae assessed as microtubule destabilization by measuring embryo spinning exposed 8 to 10 hrs after fertilization measured after 15 mins to 20 hrs; type: functional, Blastula
Procedure, shortened: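 Free-swimming P. lividus blastulae just after hatching (8–10 h post-fertilization) from same culture, exposed in seawater to 2-fold decreasing concentrations (DMSO stock diluted in EtOH). Settling to well bottom with rapid spinning around animal-vegetal axis scored by light microscopy over 15 min–20 h. Effective threshold concentration; duplicate measurements.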

[8] = test system: Paracentrotus lividus; experiment: Antimitotic activity in sea urchin embryo assessed as cleavage alteration exposed 8 to 15 mins after fertilization 45 to 55 mins before first mitotic cycle completion measured at 2.5 to 5.5 hrs post dose; type: functional; procedure, shortened: as §2
[9] = Antiproliferative activity against human TOV112D cells measured after 96 hrs by Celltiter-Glo assay; type: functional, cell-based; procedure, shortened: as §1
[10] = Antiproliferative activity against human OVCAR8 cells measured after 3 to 4 days by Celltiter-Glo luminescent cell viability assay; type: functional; conditions: OVCAR-8
[11] = Antiproliferative activity against human MDA-MB-468 cells measured after 96 hrs by Celltiter-Glo assay; type: functional, cell-based; conditions: MDA-MB-468, 96 h; procedure, shortened: as §1
[12] = Antiproliferative activity against human NCI-H1975 cells measured after 96 hrs by Celltiter-Glo assay; type: functional, cell-based; conditions: NCI-H1975, 96 h; procedure, shortened: as §1
[13] = Antiproliferative activity against human MDA-MB-468 cells measured after 48 hrs by SRB assay; type: functional, cell-based; conditions: MDA-MB-468, 48 h
[14] = Antiproliferative activity against human MDA-MB-435 cells measured after 48 hrs by SRB assay; type: functional, cell-based; conditions: MDA-MB-435, 48 h
[15] = Antiproliferative activity against human NCI/ADR-RES cells measured after 3 to 4 days by Celltiter-Glo luminescent cell viability assay; type: functional
[16] = test system: Paracentrotus lividus; experiment: In vivo microtubule destabilizing activity in sea urchin embryo assessed as tuberculate egg formation exposed 8 to 15 mins after fertilization 45 to 55 mins before first mitotic cycle completion measured at 2.5 to 5.5 hrs post dose; type: functional
Procedure, shortened: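 Paracentrotus lividus eggs from KCl-induced spawning, fertilized and cultured in filtered seawater at room temperature, up to 2000 embryos/mL. Compounds came from 10 mM DMSO stocks diluted 10-fold in 96% EtOH; tolerated solvent limits were 0.05% DMSO and 1% EtOH. Eggs were exposed to 2-fold decreasing concentrations and scored by light microscopy. The result is the effective threshold concentration, measured in duplicate.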

[17] = Antiproliferative activity against human NCI60 cells at 10 uM after 48 hrs by SRB assay relative to control; type: functional; conditions: NCI60, 48 h, read-out: GI
[18] = Solubility in seawater assessed as micro-crystal formation at 4 uM by light microscopy; type: physicochemical
Procedure, shortened: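 Compound from 10 mM DMSO stock diluted 10-fold in 96% EtOH, added to seawater with sea urchin embryos; microcrystal formation checked by light microscopy.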

Row | Structure (SMILES) | EC [4] | EC [7] | EC [8] | inhibition of growth at 10 µM [17] | other results
1 | COc1ccc(/C=C\c2cc(OC)c(OC)c(OC)c2)cc1OP(=O)([O-])[O-].[Na+].[Na+] [FOSBRETABULIN DISODIUM] | 0.01 µM | 0.05 µM | 0.005 µM |  | IC50 [1]: 13.1 nM; IC50 [2]: 60 nM; GI50 [3]: 1.7 nM; IC50 [5]: 8.75 nM; IC50 [6]: 173 nM; IC50 [9]: 30.9 nM
2 | COc1cc(C2CC(=O)Nc3c(-c4ccccc4)nsc32)c(OC)c2c1OCO2 (stereo not given) | >4 µM | >4 µM | >4 µM |  | 
3 | COc1ccc(-c2nsc3c2NC(=O)CC3c2ccc3c(c2)OCCO3)cc1 (stereo not given) | 0.05 µM | 0.5 µM | 0.01 µM |  | IC50 [1]: 833 nM; GI50 [10]: 1410 nM; IC50 [2]: 1360 nM; IC50 [11]: 451 nM; IC50 [12]: 1240 nM; GI50 [3]: 933 nM; IC50 [13]: 328 nM; IC50 [5]: 349 nM; IC50 [6]: 1710 nM; IC50 [14]: 247 nM; GI50 [15]: 367 nM; IC50 [9]: 659 nM
4 | COc1ccc(-c2nsc3c2NC(=O)CC3c2ccc(F)cc2)cc1 (stereo not given) | 0.05 µM | 0.1 µM | 0.01 µM |  | IC50 [1]: > 2000 nM; GI50 [10]: 4010 nM; IC50 [2]: > 2000 nM; IC50 [11]: 1850 nM; IC50 [12]: > 2000 nM; GI50 [3]: 3020 nM; IC50 [13]: 2350 nM; IC50 [5]: 1820 nM; IC50 [6]: > 2000 nM; IC50 [14]: 440 nM; GI50 [15]: 2110 nM; IC50 [9]: > 2000 nM
5 | COc1cccc(C2CC(=O)Nc3c(-c4ccc(F)cc4)nsc32)c1 (stereo not given) | 4 µM | >4 µM | 1 µM | 15.1% | Activity [16]: Active
6 | COc1ccc(-c2nsc3c2NC(=O)CC3c2cc(OC)c3c(c2OC)OCO3)cc1 (stereo not given) | 0.2 µM | 1 µM | 0.05 µM |  | 
7 | O=C1CC(c2ccc(F)cc2)c2snc(-c3ccc(F)cc3)c2N1 (stereo not given) | 4 µM | >4 µM | 1 µM | 4.2% | solubility [18]: Insoluble
8 | O=C1CC(c2ccc3c(c2)OCO3)c2snc(-c3cccc(F)c3)c2N1 (stereo not given) | 4 µM | >4 µM | 1 µM | 5.2% | 
9 | COc1cc(C2CC(=O)Nc3c(-c4ccc(Cl)cc4)nsc32)c(OC)c2c1OCO2 (stereo not given) | >4 µM | >4 µM | >4 µM | 7.66% | 
10 | O=C1CC(c2ccc(F)cc2)c2snc(-c3cccc(F)c3)c2N1 (stereo not given) | 4 µM | >4 µM | 1 µM |  | Activity [16]: Active
11 | COc1cccc(C2CC(=O)Nc3c(-c4cccc(F)c4)nsc32)c1 (stereo not given) | 1 to 4 µM | >4 µM | 0.5 µM | 9.4% | solubility [18]: Insoluble
12 | O=C1CC(c2cccc(Cl)c2)c2snc(-c3cccc(F)c3)c2N1 (stereo not given) | 4 µM | >4 µM | 1 µM |  | 
13 | O=C1CC(c2cccc(F)c2)c2snc(-c3cccc(F)c3)c2N1 (stereo not given) | >4 µM | >4 µM | 1 µM | 6.4% | 
14 | COc1ccc(-c2nsc3c2NC(=O)CC3c2cccc(Cl)c2)cc1OC (stereo not given) | >4 µM | >4 µM | 2 µM | 14% | 
15 | COc1ccc(-c2nsc3c2NC(=O)CC3c2cc3c(c(OC)c2OC)OCO3)cc1 (stereo not given) | 2 µM | >5 µM | 0.2 µM | 26.9% | Activity [16]: Active
16 | O=C1CC(c2ccc3c(c2)OCO3)c2snc(-c3ccc(F)cc3)c2N1 (stereo not given) | >4 µM | >4 µM | 1 µM | 11.7% | 

Row | Structure (SMILES) | EC [4] | EC [7] | EC [8] | inhibition of growth at 10 µM [17] | other results
17 | COc1ccc(C2CC(=O)Nc3c(-c4cccc(F)c4)nsc32)cc1 (stereo not given) | >4 µM | >4 µM | 2 µM | 5.3% | 
18 | COc1ccc(-c2nsc3c2NC(=O)CC3c2cccc(Cl)c2)cc1 (stereo not given) | 0.1 µM | 0.1 µM | 0.01 µM |  | IC50 [1]: 1300 nM; GI50 [10]: 2920 nM; IC50 [2]: > 2000 nM; IC50 [11]: 752 nM; IC50 [12]: > 2000 nM; GI50 [3]: 1740 nM; IC50 [13]: 174 nM; IC50 [5]: 792 nM; IC50 [6]: 1620 nM; IC50 [14]: 749 nM; GI50 [15]: 562 nM; IC50 [9]: 1270 nM
19 | O=C1CC(c2cccc(Cl)c2)c2snc(-c3ccc(F)cc3)c2N1 (stereo not given) | 4 µM | >4 µM | 1 µM | 15.6% | 
20 | COc1cc(C2CC(=O)Nc3c(-c4cccc(F)c4)nsc32)c(OC)c2c1OCO2 (stereo not given) | >4 µM | >4 µM | >4 µM |  | 
21 | O=C1CC(c2ccsc2)c2snc(-c3ccc(Cl)cc3)c2N1 (stereo not given) | 0.1 µM | 0.2 µM | 0.01 µM |  | IC50 [1]: 1080 nM; GI50 [10]: 3010 nM; IC50 [2]: > 2000 nM; GI50 [3]: 1510 nM; IC50 [13]: 291 nM; IC50 [5]: 628 nM; IC50 [6]: 1630 nM; IC50 [14]: 260 nM; GI50 [15]: 364 nM; IC50 [9]: 1150 nM
22 | COc1cc(C2CC(=O)Nc3c(-c4cccc(F)c4)nsc32)cc2c1OCO2 (stereo not given) | >4 µM | >4 µM | 4 µM | 4.4% | 
23 | COc1cc(C2CC(=O)Nc3c(-c4ccc(Cl)cc4)nsc32)cc2c1OCO2 (stereo not given) | >4 µM | >4 µM | 2 µM | 17.8% | solubility [18]: Insoluble
24 | COc1ccc(-c2nsc3c2NC(=O)CC3c2cccc(F)c2)cc1 (stereo not given) | 0.05 µM | 0.2 µM | 0.01 µM |  | IC50 [1]: > 2000 nM; GI50 [10]: 7540 nM; IC50 [2]: > 2000 nM; IC50 [11]: 1410 nM; IC50 [12]: > 2000 nM; GI50 [3]: 4900 nM; IC50 [13]: 1940 nM; IC50 [5]: 1410 nM; IC50 [6]: > 2000 nM; IC50 [14]: 827 nM; GI50 [15]: 2960 nM; IC50 [9]: > 2000 nM
25 | COc1cc(C2CC(=O)Nc3c(-c4ccccc4)nsc32)c(OC)c(O)c1O (stereo not given) | >4 µM | >4 µM | >4 µM |  | 
26 | O=C1CC(c2ccsc2)c2snc(-c3cccc(F)c3)c2N1 (stereo not given) | 0.5 µM | 2 µM | 0.05 µM | 7.8% | 
27 | O=C1CC(c2ccsc2)c2snc(-c3ccc(F)cc3)c2N1 (stereo not given) | 0.2 µM | 4 µM | 0.05 µM |  | 
28 | COc1ccc(-c2nsc3c2NC(=O)CC3c2cc(OC)c(O)c(O)c2OC)cc1 (stereo not given) | 2 µM | >5 µM | 1 µM |  | 
29 | O=C1CC(c2ccc(Cl)cc2)c2snc(-c3cccc(F)c3)c2N1 (stereo not given) | >4 µM | >4 µM | >4 µM | 16.5% | solubility [18]: Insoluble
30 | COc1ccc(C2CC(=O)Nc3c(-c4ccc(F)cc4)nsc32)cc1 (stereo not given) | >4 µM | >4 µM | 2 µM | 6.2% | 
31 | COc1ccc(-c2nsc3c2NC(=O)CC3c2ccc(Cl)cc2)cc1 (stereo not given) | 0.2 µM | 1 µM | 0.1 µM | 15.7% | 
32 | COc1cc(C2CC(=O)Nc3c(-c4ccccc4)nsc32)cc2c1OCO2 (stereo not given) | >4 µM | >4 µM | 4 µM | 4.6% | 
